Data set [1] has as its system Escherichia coli. As to the kind of experiment: In vivo potency against acute systemic infection in mouse caused by Escherichia coli Vogel on oral administration by gavage. It counts as functional. The conditions noted are these: read-out: PD50. An outline of the steps:
(§1)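 Acute systemic mouse infection. A single oral dose was given by gavage at the time of challenge. Potency is reported as the median protective dose (PD50, mg/kg), determined by earlier published methods.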

Data set [2] is described as follows: Solubility (at pH 7.4). It counts as physicochemical. The settings on record: buffer, read-out: S. The procedure, abridged: (§2)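 Solubility was measured either from HPLC peak areas at equilibrium or by a conventional weight-per-volume method. All solutions were held for 24 h before measurement.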
The test system of data set [3] is Staphylococcus aureus. As to the kind of experiment: In vitro antibacterial activity against gram positive Staphylococcus aureus H-228. The format is functional.
Data set [4] can be described thus: Solubility (at pH 4). It counts as physicochemical. The conditions noted are these: buffer, read-out: S. The procedure, abridged:
as §2

The nature of data set [5]: Aqueous solubility. The settings on record: water (aqueous); read-out: S. It counts as physicochemical. The procedure, abridged:
as §2

Data set [6] has as its system Streptococcus pneumoniae. As to the kind of experiment: In vivo potency against acute systemic infection in mouse caused by Streptococcus pneumoniae SV-1 on oral administration by gavage. The settings on record: read-out: PD50. The format is functional. The procedure, abridged: as §1
A further data set relates to Klebsiella pneumoniae. Kind of data set: In vitro antibacterial activity against gram negative Klebsiella pneumoniae MGH-2. The format is functional.
In a further data set the test system is Pseudomonas aeruginosa. Kind of data set: In vitro antibacterial activity against gram negative Pseudomonas aeruginosa UI-18. It counts as functional.
Data set [7] relates to Mus musculus. As to the kind of experiment: In vivo potency against acute systemic infection in mouse caused by Streptococcus pyogenes C-203 on oral administration by gavage. It counts as functional. The conditions noted are these: read-out: PD50. An outline of the steps:
as §1

Another data set has as its system Enterococcus faecalis. Kind of data set: In vitro antibacterial activity against gram positive Enterococcus faecalis MGH-2. It counts as functional.
Data set [8] deals with DNA gyrase (Escherichia coli) (UniProt P0AES6+P0AES4). As to the kind of experiment: In vitro concentration inhibiting DNA gyrase induced cleavage in Escherichia coli H560. The format is functional. The procedure, abridged: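 DNA gyrase test run as described in earlier work. The value is the drug concentration (µg/mL) needed to cause DNA cleavage.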
The test system of data set [9] is Escherichia coli. Kind of data set: In vitro antibacterial activity against gram negative Escherichia coli Vogel. It counts as functional.
Data set [10] relates to Streptococcus pneumoniae. As to the kind of experiment: In vitro antibacterial activity against gram positive Streptococcus pneumoniae SV-1. It counts as functional.
Data set [11] in a line: Solubility (in 0.1 N HCl). It counts as physicochemical. The settings on record: read-out: S. An outline of the steps:
as §2

Another data set deals with Enterobacter cloacae. As to the kind of experiment: In vitro antibacterial activity against gram negative Enterobacter cloacae MA 2646. The format is functional.
The test system of data set [12] is Streptococcus pneumoniae. As to the kind of experiment: In vivo potency against acute systemic infection in mouse caused by Streptococcus pneumoniae SV-1 on subcutaneous injection. It counts as functional. The settings on record: sc, read-out: PD50. The procedure, abridged: (§3)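 Acute systemic mouse infection. A single subcutaneous dose was injected at the time of challenge. Potency is reported as the median protective dose (PD50, mg/kg), determined by earlier published methods.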

In data set [13] the test system is Staphylococcus aureus. Kind of data set: In vitro antibacterial activity against gram positive Staphylococcus aureus UC76. It counts as functional.
Data set [14] relates to Escherichia coli. As to the kind of experiment: In vivo potency against acute systemic infection in mouse caused by Escherichia coli vogel on subcutaneous injection. It counts as functional. The conditions noted are these: sc, read-out: PD50. An outline of the steps: as §3
For a further data set, the system named is Providencia rettgeri. Kind of data set: In vitro antibacterial activity against gram negative Providencia rettgeri M-1771. The format is functional.
In data set [15] the test system is Mus musculus. Kind of data set: In vivo potency against acute systemic infection in mouse caused by Streptococcus pyogenes C-203 on subcutaneous injection. The format is functional. The conditions noted are these: sc, read-out: PD50. An outline of the steps: as §3
For another data set, the system named is Streptococcus pyogenes. As to the kind of experiment: In vitro antibacterial activity against gram positive Streptococcus pyogenes C-203. The format is functional.

A value given as a limit tells only on which side of the number the result lay.

In general, MIC refers to the least concentration at which growth counts as inhibited. Read a high MIC as a need for much substance. Consider `C[C@H](N)C(=O)N[C@@H]1CCN(c2nc3c(cc2F)c(=O)c(C(=O)O)cn3C2CC2)C1.Cl.O`, for which the ED50 in the data set on Escherichia coli [1] is 2 mg/kg; in the data set on Streptococcus pneumoniae [6], 40 mg/kg; in the data set on Mus musculus [7] it was 49 mg/kg; with Streptococcus pneumoniae [12], 28 mg/kg; with Escherichia coli [14], 0.5 mg/kg; in the data set on Mus musculus [15] it was 32 mg/kg. The solubility in data set [2] was 70 µg/mL; in data set [4], over 200 mg/mL; in [5] it was over 200 mg/mL; in [11], over 200000 µg/mL. Moreover, the MIC was found to be 3.1 µg/mL in the data set on Staphylococcus aureus [3]; 3.1 µg/mL in the data set on Klebsiella pneumoniae; 6.3 µg/mL in the data set on Pseudomonas aeruginosa; 3.1 µg/mL in the data set on Enterococcus faecalis; 1.6 µg/mL against Escherichia coli [9]; 1.6 µg/mL against Streptococcus pneumoniae [10]. For the same molecule, the minimal inhibitory concentration (MIC) against Enterobacter cloacae was found to be 0.8 µg/mL; in the data set with Staphylococcus aureus [13] it was 0.8 µg/mL; in the data set on Providencia rettgeri, 3.1 µg/mL; in the data set with Streptococcus pyogenes, 0.8 µg/mL. In data set [8], this molecule displayed a Cleavage of 1 µg/mL.
For `C[C@H](N)C(=O)NC1CCN(c2cc3c(cc2F)c(=O)c(C(=O)O)cn3C2CC2)C1.Cl.O` (some centres not stated), the ED50 in the data set with Escherichia coli [1] is 5 mg/kg; with Streptococcus pneumoniae [6] it was over 100 mg/kg; in the data set on Mus musculus [7], over 100 mg/kg; in the data set on Streptococcus pneumoniae [12] it was 13 mg/kg; with Escherichia coli [14], 0.5 mg/kg; in the data set with Mus musculus [15], 5 mg/kg. The solubility was 270 µg/mL in data set [2], over 100 mg/mL in [4], over 100 mg/mL in data set [5] and over 100000 µg/mL in [11]. Moreover, the minimum inhibitory concentration (MIC) was 3.1 µg/mL against Staphylococcus aureus [3]; 0.8 µg/mL against Klebsiella pneumoniae; 1.6 µg/mL in the data set with Pseudomonas aeruginosa; 1.6 µg/mL in the data set with Enterococcus faecalis; 0.4 µg/mL against Escherichia coli [9]; 0.4 µg/mL with Streptococcus pneumoniae [10]. For the same molecule, the minimal inhibitory concentration (MIC) was 0.8 µg/mL against Enterobacter cloacae, 0.4 µg/mL with Staphylococcus aureus [13], 1.6 µg/mL in the data set on Providencia rettgeri and 0.4 µg/mL against Streptococcus pyogenes. Besides, the Cleavage in data set [8] is 1 µg/mL.
Consider `C[C@H](N)C(=O)N[C@@H]1CCN(c2c(F)c(N)c3c(=O)c(C(=O)O)cn(C4CC4)c3c2F)C1.Cl.O`, for which the ED50 in the data set with Escherichia coli [1] worked out at 2.2 mg/kg; in the data set with Streptococcus pneumoniae [6], 18 mg/kg; in the data set with Mus musculus [7], 20 mg/kg; with Streptococcus pneumoniae [12], 7.7 mg/kg; in the data set on Escherichia coli [14], 0.5 mg/kg; in the data set on Mus musculus [15], 6.3 mg/kg. Further, the solubility in data set [2] worked out at 40 µg/mL; in [4], 71 mg/mL; in [5] it was 21 mg/mL; in data set [11] it was 3200 µg/mL. Besides, the MIC in the data set on Staphylococcus aureus [3] was determined as 0.4 µg/mL; in the data set on Klebsiella pneumoniae, 0.8 µg/mL; against Pseudomonas aeruginosa, 3.1 µg/mL; in the data set with Enterococcus faecalis it was 0.4 µg/mL; in the data set with Escherichia coli [9] it was 0.4 µg/mL; in the data set with Streptococcus pneumoniae [10] it was 0.2 µg/mL. The MIC with Enterobacter cloacae was determined as 0.8 µg/mL; against Staphylococcus aureus [13], 0.025 µg/mL; against Providencia rettgeri, 1.6 µg/mL; against Streptococcus pyogenes, 0.2 µg/mL. Also, the Cleavage in data set [8] was found to be 5 µg/mL.
Turning to `C[C@H](N)C(=O)N[C@H]1CCN(c2c(F)cc3c(=O)c(C(=O)O)cn(C4CC4)c3c2F)C1.Cl.O`, the ED50 in the data set on Escherichia coli [1] is 1 mg/kg; with Streptococcus pneumoniae [6], 25 mg/kg; in the data set with Streptococcus pneumoniae [12] it was 9 mg/kg; in the data set with Escherichia coli [14] it was 0.4 mg/kg. Further, the solubility in data set [2] was found to be 70 µg/mL; in [4], 19 mg/mL; in data set [5] it was 33 mg/mL; in [11] it was 5400 µg/mL. For the same molecule, the MIC in the data set with Staphylococcus aureus [3] came out at 0.1 µg/mL; in the data set with Klebsiella pneumoniae it was 0.2 µg/mL; against Pseudomonas aeruginosa, 0.1 µg/mL; in the data set on Enterococcus faecalis, 0.1 µg/mL; in the data set with Escherichia coli [9], 0.1 µg/mL; in the data set on Streptococcus pneumoniae [10], 0.1 µg/mL. The MIC stood at 0.1 µg/mL against Enterobacter cloacae, 0.025 µg/mL with Staphylococcus aureus [13], 0.2 µg/mL against Providencia rettgeri and 0.1 µg/mL in the data set on Streptococcus pyogenes. Further, in [8], the Cleavage amounted to 2.5 µg/mL.

Values taken from ChEMBL document CHEMBL1126036, “Quinolone antibacterial agents. Synthesis and structure-activity relationships of a series of amino acid prodrugs of racemic and chiral 7-(3-amino-1-pyrrolidinyl)quinolones. Highly soluble quinolone prodrugs with in vivo pseudomonas activity” (J Med Chem, 1992).
